Source: ChEMBL document CHEMBL3414425, “Synthesis and biological evaluation of new imidazo[2,1-b][1,3,4]thiadiazole-benzimidazole derivatives” (Eur J Med Chem, 2015)
Converted amounts (≈) assume the structure as drawn. The source made the active and inactive calls. The rule behind the calls is not given here.

Columns and labels:
Salmonella typhi [1] = experiment: Antibacterial activity against Salmonella typhi at 0.5 mg/ml incubated for 18 hrs by well plate technique; assay type: functional, Salmonella enterica subsp. enterica serovar Typhi; conditions: for zone of inhibition at 500 µg/mL: Salmonella enterica, read-out: DIZ; for diameter of the inhibition zone (DIZ): Salmonella enterica subsp. enterica serovar Typhi
Procedure, shortened: (§1)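 Well diffusion on nutrient agar; strains kept on nutrient agar at 37 °C, grown statically in nutrient broth 18-24 h at 37 °C, diluted in saline, 0.1 ml spread per plate. Compounds in DMSO at 1 and 0.5 mg/mL added to cork-bored wells; 18 h at 37 °C. Inhibition zone diameter measured, DMSO value subtracted; triplicate; streptomycin reference.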

Pseudomonas aeruginosa [2] = experiment: Antibacterial activity against Pseudomonas aeruginosa at 1 mg/ml incubated for 18 hrs by well plate technique; assay type: functional; conditions: for zone of inhibition at 1000 µg/mL: read-out: DIZ
Procedure, shortened: (§2)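 Bacteria kept on nutrient agar at 37 °C, grown statically in nutrient broth (start ~10-100 cfu/mL) at 37 °C for 18-24 h. Suspensions diluted in saline and spread on nutrient agar, then wells cut with a cork borer. Compound in DMSO at 1 or 0.5 mg/mL added to wells, 37 °C, 18 h. Inhibition zone diameter measured minus DMSO value; triplicate; streptomycin standard.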

[3] = test system: Mycobacterium tuberculosis; experiment: Antitubercular activity against Mycobacterium tuberculosis H37Rv ATCC 27294/XDR-TB incubated for 28 days by agar dilution method; assay type: functional; conditions: 672 h
Procedure, shortened: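 Agar dilution: two-fold dilutions in Middlebrook 7H11 agar with OADC. Inoculum from fresh 7H11/OADC slants adjusted to 1 mg/mL wet weight in 0.05% Tween 80 saline, diluted 10^-2 (~10⁷ cfu/mL); 5 µL spotted per tube. Incubated 37 °C; MIC, lowest concentration fully inhibiting growth, read after 28 days, in triplicate.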

[4] = test system: Chrysosporium keratinophilum; experiment: Antifungal activity against Chrysosporium keratinophilum at 0.5 mg/ml incubated for 3 days; assay type: functional; conditions: for zone of inhibition at 500 µg/mL: 72 h, read-out: IZ
Procedure, shortened: (§3)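 Well plate method on potato dextrose agar. Fungal stock suspended in distilled water with Tween 80 and swabbed over plates. Samples in DMSO at 1 and 0.5 mg/mL added to wells, incubated 25 °C for 3 days, then scored for inhibition zones; fluconazole standard.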

Candida albicans [5] = experiment: Antifungal activity against Candida albicans at 0.5 mg/ml incubated for 3 days; assay type: functional; conditions: for zone of inhibition at 500 µg/mL: 72 h, read-out: IZ; procedure, shortened: as §3
Aspergillus flavus [6] = experiment: Antifungal activity against Aspergillus flavus at 1 mg/ml incubated for 3 days; assay type: functional; conditions: for zone of inhibition at 1000 µg/mL: 72 h, read-out: IZ; procedure, shortened: as §3
Aspergillus flavus [7] = experiment: Antifungal activity against Aspergillus flavus at 0.5 mg/ml incubated for 3 days; assay type: functional; conditions: for zone of inhibition at 500 µg/mL: 72 h, read-out: IZ; procedure, shortened: as §3
Candida albicans [8] = experiment: Antifungal activity against Candida albicans at 1 mg/ml incubated for 3 days; assay type: functional; conditions: for zone of inhibition at 1000 µg/mL: 72 h, read-out: IZ; procedure, shortened: as §3
[9] = Cytotoxicity against African green monkey Vero cells assessed as growth inhibition at 62.5 ug/ml after 72 hrs by MTT assay; assay type: cell-based; conditions: chlorocebus sabaeus, read-out: GI
Procedure, shortened: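 Vero cells grown in MEM + 10% FBS at 37 °C, 5% CO2. Seeded ~10,000 cells/well, 24 h to a partial monolayer. Compounds in DMSO diluted in MEM + 2% FBS (1 mg/ml stock, two-fold dilutions) for 72 h. MTT 3 h, formazan dissolved in propanol, A540. % inhibition = 100 − (mean OD test/mean OD control × 100).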

Escherichia coli [10] = experiment: Antibacterial activity against Escherichia coli at 1 mg/ml incubated for 18 hrs by well plate technique; assay type: functional; conditions: for zone of inhibition at 1000 µg/mL: read-out: DIZ; procedure, shortened: as §2
[11] = test system: Chrysosporium keratinophilum; experiment: Antifungal activity against Chrysosporium keratinophilum at 1 mg/ml incubated for 3 days; assay type: functional; conditions: for zone of inhibition at 1000 µg/mL: 72 h, read-out: IZ; procedure, shortened: as §3
Staphylococcus aureus [12] = experiment: Antibacterial activity against Staphylococcus aureus at 0.5 mg/ml incubated for 18 hrs by well plate technique; assay type: functional; conditions: for zone of inhibition at 500 µg/mL: read-out: DIZ; procedure, shortened: as §2
Escherichia coli [13] = experiment: Antibacterial activity against Escherichia coli at 0.5 mg/ml incubated for 18 hrs by well plate technique; assay type: functional; conditions: for zone of inhibition at 500 µg/mL: read-out: DIZ; procedure, shortened: as §2
Salmonella typhi [14] = experiment: Antibacterial activity against Salmonella typhi at 1 mg/ml incubated for 18 hrs by well plate technique; assay type: functional, Salmonella enterica subsp. enterica serovar Typhi; conditions: for zone of inhibition at 1000 µg/mL: Salmonella enterica, read-out: DIZ; for diameter of the inhibition zone (DIZ): Salmonella enterica subsp. enterica serovar Typhi; procedure, shortened: as §1
Staphylococcus aureus [15] = experiment: Antibacterial activity against Staphylococcus aureus at 1 mg/ml incubated for 18 hrs by well plate technique; assay type: functional; conditions: for zone of inhibition at 1000 µg/mL: read-out: DIZ; procedure, shortened: as §2
[16] = Antioxidant activity assessed as DPPH radical scavenging activity incubated for 10 mins by UV-visible spectrometry; assay type: physicochemical
Procedure, shortened: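 DPPH free-radical scavenging; absorbance read at 517 nm against a methanol blank. % scavenging = (A control − A sample)/A control × 100.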

Pseudomonas aeruginosa [17] = experiment: Antibacterial activity against Pseudomonas aeruginosa at 0.5 mg/ml incubated for 18 hrs by well plate technique; assay type: functional; conditions: for zone of inhibition at 500 µg/mL: read-out: DIZ; procedure, shortened: as §2

Row | Compound | zone of inhibition at 500 µg/mL (Salmonella typhi [1]) [mm] | zone of inhibition at 1000 µg/mL (Pseudomonas aeruginosa [2]) [mm] | MIC [3] [µg/mL] | zone of inhibition at 1000 µg/mL (Escherichia coli [10]) [mm] | zone of inhibition at 500 µg/mL (Staphylococcus aureus [12]) [mm] | zone of inhibition at 500 µg/mL (Escherichia coli [13]) [mm] | zone of inhibition at 1000 µg/mL (Salmonella typhi [14]) [mm] | zone of inhibition at 1000 µg/mL (Staphylococcus aureus [15]) [mm] | inhibition (INH) [16] [%] | zone of inhibition at 500 µg/mL (Pseudomonas aeruginosa [17]) [mm] | diameter of the inhibition zone (DIZ) (Salmonella typhi [1]) | inhibition zone (IZ) [4] | inhibition zone (IZ) (Candida albicans [5]) | inhibition zone (IZ) (Aspergillus flavus [6]) | inhibition zone (IZ) (Aspergillus flavus [7]) | inhibition zone (IZ) (Candida albicans [8]) | inhibition zone (IZ) [11] | diameter of the inhibition zone (DIZ) (Pseudomonas aeruginosa [2]) | diameter of the inhibition zone (DIZ) (Escherichia coli [10]) | diameter of the inhibition zone (DIZ) (Staphylococcus aureus [12]) | further results
1 | COc1ccc(-c2nc3sc(-c4ccc(C)cc4)nn3c2-c2nc3cc(Cl)ccc3[nH]2)cc1 | 1 | 7 | 3.12 (≈ 6.62 µM) | 4 | 3 | 2 | 3 | 6 | 31.3 | 3 |  |  |  |  |  |  |  |  |  |  | zone of inhibition at 500 µg/mL [4]: 2 mm; zone of inhibition at 500 µg/mL (Candida albicans [5]): 2 mm; zone of inhibition at 1000 µg/mL (Aspergillus flavus [6]): 3 mm; zone of inhibition at 500 µg/mL (Aspergillus flavus [7]): 2 mm; zone of inhibition at 1000 µg/mL (Candida albicans [8]): 3 mm; inhibition at 72 h, 62.5 ug/ml [9]: 8.31%; zone of inhibition at 1000 µg/mL [11]: 4 mm
2 | Cc1ccc(-c2nc3sc(C)nn3c2-c2nc3ccccc3[nH]2)cc1 |  | 3 | 3.12 (≈ 9.05 µM) | 5 | 3 | 2 | 6 | 5 | 28.6 | 2 | inactive | inactive | inactive | inactive | inactive | inactive | inactive |  |  |  | inhibition at 72 h, 62.5 ug/ml [9]: 5.03%
3 | Cc1ccc(-c2nc3sc(-c4ccc(Cl)cc4)nn3c2-c2nc3cc([N+](=O)[O-])ccc3[nH]2)cc1 |  |  | 6.25 (≈ 12.8 µM) |  |  |  |  |  | 26.3 |  | inactive | inactive | inactive | inactive | inactive | inactive | inactive | inactive | inactive | inactive | inhibition at 72 h, 62.5 ug/ml [9]: 8.85%; diameter of the inhibition zone (DIZ) (Escherichia coli [13]): inactive; diameter of the inhibition zone (DIZ) (Salmonella typhi [14]): inactive; diameter of the inhibition zone (DIZ) (Staphylococcus aureus [15]): inactive; diameter of the inhibition zone (DIZ) (Pseudomonas aeruginosa [17]): inactive
4 | Cc1nn2c(-c3nc4cc([N+](=O)[O-])ccc4[nH]3)c(-c3ccc(Cl)cc3)nc2s1 | 4 | 8 | 50 (≈ 122 µM) | 6 | 7 | 4 | 6 | 9 | 29.8 | 5 |  | inactive | inactive | inactive | inactive | inactive | inactive |  |  |  | 
5 | COc1ccc(-c2nc3sc(-c4ccc(F)cc4)nn3c2-c2nc3ccccc3[nH]2)cc1 |  |  | 12.5 (≈ 28.3 µM) |  |  |  |  |  | 25.4 |  | inactive | inactive | inactive | inactive | inactive | inactive | inactive | inactive | inactive | inactive | diameter of the inhibition zone (DIZ) (Escherichia coli [13]): inactive; diameter of the inhibition zone (DIZ) (Salmonella typhi [14]): inactive; diameter of the inhibition zone (DIZ) (Staphylococcus aureus [15]): inactive; diameter of the inhibition zone (DIZ) (Pseudomonas aeruginosa [17]): inactive
6 | COc1ccc(-c2nc3sc(-c4ccc(Cl)cc4)nn3c2-c2nc3ccccc3[nH]2)cc1 | 1 | 2 | 12.5 (≈ 27.3 µM) | 3 | 2 | 1 | 3 | 3 | 20.9 | 1 |  | inactive | inactive | inactive | inactive | inactive | inactive |  |  |  | 
7 | COc1ccc(-c2nc3sc(-c4ccc(F)cc4)nn3c2-c2nc3cc(Cl)ccc3[nH]2)cc1 | 0 | 2 | 50 (≈ 105 µM) | 5 | 1 | 1 | 3 | 4 | 38.6 | 1 |  |  |  |  |  |  |  |  |  |  | zone of inhibition at 500 µg/mL [4]: 1 mm; zone of inhibition at 500 µg/mL (Candida albicans [5]): 2 mm; zone of inhibition at 1000 µg/mL (Aspergillus flavus [6]): 4 mm; zone of inhibition at 500 µg/mL (Aspergillus flavus [7]): 2 mm; zone of inhibition at 1000 µg/mL (Candida albicans [8]): 5 mm; zone of inhibition at 1000 µg/mL [11]: 4 mm
8 | Cc1ccc(-c2nn3c(-c4nc5cc([N+](=O)[O-])ccc5[nH]4)c(-c4ccc(Cl)cc4)nc3s2)cc1 |  |  | 12.5 (≈ 25.7 µM) |  |  |  |  |  | 21.8 |  | inactive | inactive | inactive | inactive | inactive | inactive | inactive | inactive | inactive | inactive | diameter of the inhibition zone (DIZ) (Escherichia coli [13]): inactive; diameter of the inhibition zone (DIZ) (Salmonella typhi [14]): inactive; diameter of the inhibition zone (DIZ) (Staphylococcus aureus [15]): inactive; diameter of the inhibition zone (DIZ) (Pseudomonas aeruginosa [17]): inactive
9 | Cc1ccc(-c2nc3sc(-c4ccc(Cl)cc4)nn3c2-c2nc3cc(Cl)ccc3[nH]2)cc1 | 2 | 4 | 25 (≈ 52.5 µM) | 4 | 3 | 2 | 3 | 3 | 31.9 | 3 |  |  |  |  |  |  |  |  |  |  | zone of inhibition at 500 µg/mL [4]: 2 mm; zone of inhibition at 500 µg/mL (Candida albicans [5]): 3 mm; zone of inhibition at 1000 µg/mL (Aspergillus flavus [6]): 3 mm; zone of inhibition at 500 µg/mL (Aspergillus flavus [7]): 2 mm; zone of inhibition at 1000 µg/mL (Candida albicans [8]): 4 mm; zone of inhibition at 1000 µg/mL [11]: 3 mm
10 | Cc1nn2c(-c3nc4cc([N+](=O)[O-])ccc4[nH]3)c(-c3ccc(F)cc3)nc2s1 | 1 | 1 | 50 (≈ 127 µM) | 4 | 2 | 2 | 2 | 3 | 25.9 | 3 |  | inactive | inactive | inactive | inactive | inactive | inactive |  |  |  | 
11 | Cc1ccc(-c2nc3sc(C)nn3c2-c2nc3cc([N+](=O)[O-])ccc3[nH]2)cc1 |  |  | 50 (≈ 128 µM) |  |  |  |  |  | 28.9 |  | inactive | inactive | inactive | inactive | inactive | inactive | inactive | inactive | inactive | inactive | diameter of the inhibition zone (DIZ) (Escherichia coli [13]): inactive; diameter of the inhibition zone (DIZ) (Salmonella typhi [14]): inactive; diameter of the inhibition zone (DIZ) (Staphylococcus aureus [15]): inactive; diameter of the inhibition zone (DIZ) (Pseudomonas aeruginosa [17]): inactive
